ChEMBL document CHEMBL2331184, “The synthesis and SAR of calcitonin gene-related peptide (CGRP) receptor antagonists derived from tyrosine surrogates. Part 2” (Bioorg Med Chem Lett, 2013)
The source made the active and inactive calls. The rule behind the calls is not given here.

What was measured:
Cytochrome P450 3A4 [1] = target: T1, Cytochrome P450 3A4 (Homo sapiens, UniProt P08684); assay: (§1) Inhibition of CYP3A4 (unknown origin) using 7-benzyloxy-4-trifluoromethylcoumarin as substrate; assay type: ADME
T1 sequence (P08684 whole entry): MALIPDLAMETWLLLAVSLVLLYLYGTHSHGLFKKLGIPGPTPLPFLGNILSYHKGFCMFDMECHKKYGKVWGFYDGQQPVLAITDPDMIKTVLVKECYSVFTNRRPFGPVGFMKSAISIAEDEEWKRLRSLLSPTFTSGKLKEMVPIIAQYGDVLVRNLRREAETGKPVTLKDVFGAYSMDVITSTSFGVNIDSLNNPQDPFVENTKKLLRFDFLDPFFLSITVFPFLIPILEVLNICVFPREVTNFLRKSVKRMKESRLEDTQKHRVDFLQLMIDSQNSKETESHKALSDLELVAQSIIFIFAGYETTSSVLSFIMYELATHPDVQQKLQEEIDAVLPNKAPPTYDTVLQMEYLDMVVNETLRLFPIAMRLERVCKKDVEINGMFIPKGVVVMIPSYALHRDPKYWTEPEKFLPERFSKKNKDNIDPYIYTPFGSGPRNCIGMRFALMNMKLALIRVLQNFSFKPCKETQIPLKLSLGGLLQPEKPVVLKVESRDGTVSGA

[2] = target: T2, Calcitonin gene-related peptide type 1 receptor (Homo sapiens, UniProt O60894+Q16602); assay: Binding affinity to CGRP receptor (unknown origin)
T2 sequence (Q16602 whole entry, one chain of several): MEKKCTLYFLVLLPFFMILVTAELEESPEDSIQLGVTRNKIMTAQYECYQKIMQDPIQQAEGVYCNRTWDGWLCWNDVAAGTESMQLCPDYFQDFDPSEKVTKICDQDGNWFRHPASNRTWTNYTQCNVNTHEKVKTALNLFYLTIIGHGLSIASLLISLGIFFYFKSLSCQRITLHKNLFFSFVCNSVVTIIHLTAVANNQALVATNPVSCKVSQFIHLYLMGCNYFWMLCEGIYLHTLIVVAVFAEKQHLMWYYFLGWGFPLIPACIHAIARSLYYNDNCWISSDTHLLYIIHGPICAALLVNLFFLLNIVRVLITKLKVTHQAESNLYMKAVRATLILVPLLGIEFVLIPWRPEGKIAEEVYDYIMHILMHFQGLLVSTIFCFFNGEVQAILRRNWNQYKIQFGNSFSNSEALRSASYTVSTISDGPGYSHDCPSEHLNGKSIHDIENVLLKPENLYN

Cytochrome P450 3A4 [3] = target: T1, Cytochrome P450 3A4; assay: Inhibition of CYP3A4 (unknown origin) using 7-benzyloxy-resorufin as substrate; assay type: ADME
[4] = Plasma concentration in marmoset at 0.03 g/kg, sc after 105 mins; assay type: ADME, organism-based, Callithrix jacchus; conditions: 30 mg/kg
Outline: (§2)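 Marmosets were anesthetized. Facial blood flow was raised by iv haCGRP (10 µg/kg) given at −30, 15, 60 and 105 min and read by laser Doppler flowmetry. The antagonist (racemate) was given SC at 0 min and compared with vehicle-treated animals, n = 5. Plasma levels were taken at 15, 60 and 105 min.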

Callithrix jacchus = assay: Inhibition of CGRP-induced increases in marmoset facial blood flow at 0.03 g/kg, sc after 60 to 105 mins by doppler flowmetry; assay type: functional, organism-based; outline: as §2
[5] = target: Calcitonin gene-related peptide type 1 receptor (Homo sapiens) (UniProt Q16602); assay: (§3) Antagonist activity at CGRP receptor in human SK-N-MC cells assessed as inhibition of […]-induced cAMP production; assay type: functional, cell-based
Sequence of Calcitonin gene-related peptide type 1 receptor (Homo sapiens) (Q16602 whole entry): as the sequence (Q16602 whole entry, one chain of several) above
Outline: (§4)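 Concentration-dependent inhibition of CGRP-stimulated cAMP production measured in SK-N-MC cells expressing the human CGRP receptor. Value reported as EC50.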

[6] = Plasma concentration in marmoset at 0.03 g/kg, sc after 60 mins; assay type: ADME, organism-based, Callithrix jacchus; conditions: 30 mg/kg; outline: as §2
[7] = Plasma concentration in marmoset at 0.03 g/kg, sc after 15 mins; assay type: ADME, organism-based, Callithrix jacchus; conditions: 30 mg/kg; outline: as §2
Salmonella typhimurium = assay: Genotoxicity in Salmonella typhimurium by Ames test; assay type: toxicity, organism-based; conditions: salmonella enterica subsp. enterica serovar typhimurium
[8] = Bioavailability in rabbit at 0.6 mg/kg administered intranasally; assay type: ADME, organism-based, Oryctolagus cuniculus; conditions: in vivo, inhaled or intranasal
Outline: (§5)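 Rabbits were dosed intranasally with a spray of a 10 mg/mL aqueous solution of the HCl salt, at 0.6 mg/kg. […] Intranasal bioavailability was derived from these plasma levels.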

[9] = Aqueous solubility of the compound at pH 4.0 to 6.2; assay type: physicochemical; conditions: aqueous solution
[10] = target: T3, Nuclear receptor subfamily 1 group I member 2 (Homo sapiens, UniProt O75469); assay: Activation of PXR (unknown origin)
T3 sequence (O75469 whole entry): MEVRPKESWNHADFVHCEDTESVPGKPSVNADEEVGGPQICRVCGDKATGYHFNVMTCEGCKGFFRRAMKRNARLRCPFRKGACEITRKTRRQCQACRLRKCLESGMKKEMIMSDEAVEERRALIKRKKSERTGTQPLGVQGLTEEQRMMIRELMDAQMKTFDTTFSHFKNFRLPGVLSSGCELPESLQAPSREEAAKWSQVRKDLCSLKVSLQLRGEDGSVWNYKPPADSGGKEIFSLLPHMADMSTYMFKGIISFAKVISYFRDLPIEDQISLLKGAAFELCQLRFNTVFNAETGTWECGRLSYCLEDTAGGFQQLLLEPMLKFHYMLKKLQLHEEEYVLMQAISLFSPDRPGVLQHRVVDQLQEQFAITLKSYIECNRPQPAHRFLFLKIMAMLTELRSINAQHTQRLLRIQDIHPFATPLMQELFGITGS

[11] = Tmax in rabbit at 0.6 mg/kg administered intranasally; assay type: ADME, organism-based, Oryctolagus cuniculus; set-up: dose 0.6 mg/kg; conditions: in vivo, inhaled or intranasal; outline: as §5
CYP3A4 = CYP3A4 (Homo sapiens, UniProt P08684); assay: as §1; assay type: ADME; conditions: probe 7-benzyloxy-4-trifluoromethylcoumarin
Sequence of CYP3A4 (P08684 whole entry): as the sequence (P08684 whole entry) above

[12] = Reversal of CGRP-induced dilation on human intracranial arteries; assay type: functional, Artery
Outline: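 Ex vivo human intracranial artery rings were mounted between two wire hooks on a force transducer to record tone. Rings were precontracted with 10 mM KCl and fully dilated with 1 nM haCGRP. Dilation was then reversed by cumulative half-log additions of antagonist.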

[13] = target: T2, Calcitonin gene-related peptide type 1 receptor; assay: as §3; assay type: functional, cell-based; outline: as §4

| SMILES | IC50 (Cytochrome P450 3A4 [1]) [nM] | Ki [2] [nM] | IC50 (Cytochrome P450 3A4 [3]) [nM] | inhibition [5] | other results |
| --- | --- | --- | --- | --- | --- |
| O=C(N[C@H](Cc1cc2oc(=O)[nH]c2cc1Cl)C(=O)N1CCC(N2CCCCC2)CC1)N1CCC(N2Cc3ccccc3NC2=O)CC1 | > 40000 | 0.28 | 5000 | Active |  |
| Cc1cc(C[C@@H](NC(=O)N2CCC(N3Cc4ccccc4NC3=O)CC2)C(=O)N2CCC(N3CCCCC3)CC2)cc2cn[nH]c12.Cl |  |  |  |  | Activity (Salmonella typhimurium): Non-toxic; bioavailability [8]: 42%; solubility [9]: 13 mg/mL; Activity [10]: Not Active; Tmax [11]: 10 min |
| CC(C)c1cc(CC(NC(=O)N2CCC(N3Cc4ccccc4NC3=O)CC2)C(=O)N2CCC(N3CCCCC3)CC2)cc2cn[nH]c12 (racemic) |  | 0.22 | 370 | Active |  |
| O=C(N[C@H](Cc1ccc2[nH]ncc2c1)C(=O)N1CCC(N2CCCCC2)CC1)N1CCC(N2Cc3ccccc3NC2=O)CC1 |  |  |  | Active | IC50 (CYP3A4): > 40000 nM; EC50 [12]: 1.2 nM |
| Cc1cc(C[C@@H](NC(=O)N2CCC(N3Cc4ccccc4NC3=O)CC2)C(=O)N2CCC(N3CCCCC3)CC2)cc2nn[nH]c12 |  |  |  | Active |  |
| O=C(N[C@H](Cc1cc(I)c2[nH]c(=O)oc2c1)C(=O)N1CCC(N2CCCCC2)CC1)N1CCC(N2Cc3ccccc3NC2=O)CC1 | 32000 | 0.055 | 5500 | Active |  |
| O=C(N[C@H](Cc1cc2oc(=O)[nH]c2cc1Br)C(=O)N1CCC(N2CCCCC2)CC1)N1CCC(N2Cc3ccccc3NC2=O)CC1 |  | 0.14 |  | Active |  |
| N#Cc1cc(C[C@@H](NC(=O)N2CCC(N3Cc4ccccc4NC3=O)CC2)C(=O)N2CCC(N3CCCCC3)CC2)cc2oc(=O)[nH]c12 |  | 11 |  | Active |  |
| Cc1cc(C[C@H](NC(=O)N2CCC(N3Cc4ccccc4NC3=O)CC2)C(=O)N2CCC(N3CCCCC3)CC2)cc2cn[nH]c12 |  | 27 |  | Active |  |
| Cc1cc(C[C@@H](NC(=O)N2CCC(N3Cc4ccccc4NC3=O)CC2)C(=O)N2CCC(N3CCCCC3)CC2)cc2cn[nH]c12 [listing 2 of 2 here] |  |  |  | Active |  |
| CCc1cc(CC(NC(=O)N2CCC(N3Cc4ccccc4NC3=O)CC2)C(=O)N2CCC(N3CCCCC3)CC2)cc2c(C)n[nH]c12 (racemic) | > 40000 | 0.048 | 6900 | Active |  |

Further compounds by falling Ki [2], results first:

| IC50 (Cytochrome P450 3A4 [1]) [nM] | Ki [2] [nM] | IC50 (Cytochrome P450 3A4 [3]) [nM] | inhibition [5] | SMILES | other results |
| --- | --- | --- | --- | --- | --- |
| > 40000 | 0.039 | 17000 | Active | O=C(N[C@H](Cc1cc(Cl)c2[nH]c(=O)oc2c1)C(=O)N1CCC(N2CCCCC2)CC1)N1CCC(N2Cc3ccccc3NC2=O)CC1 |  |
| 3500 | 0.032 | 1600 | Active | Cc1cc(C[C@@H](NC(=O)N2CCC(N3Cc4ccccc4NC3=O)CC2)C(=O)N2CCC(N3CCCCC3)CC2)c(Cl)c2cn[nH]c12 |  |
| > 40000 | 0.023 | 7200 | Active | O=C(N[C@H](Cc1cc(Br)c2[nH]c(=O)oc2c1)C(=O)N1CCC(N2CCCCC2)CC1)N1CCC(N2Cc3ccccc3NC2=O)CC1 |  |
| > 40000 | 0.015 | 7300 |  | Cc1cc(C[C@@H](NC(=O)N2CCC(N3Cc4ccccc4NC3=O)CC2)C(=O)N2CCC(N3CCCCC3)CC2)cc2[nH]nnc12 |  |
|  | 0.012 |  | Active | Cc1cc(CC(NC(=O)N2CCC(N3Cc4ccccc4NC3=O)CC2)C(=O)N2CCC(N3CCCCC3)CC2)cc2cn[nH]c12 (racemic) | concentration at 1.75 h [4]: 11 nM; inhibition (Callithrix jacchus): Active; concentration at 1 h [6]: 13 nM; concentration at 0.25 h [7]: 4.7 nM |
| 13000 | 0.011 | 180 | Active | O=C(NC(Cc1cc(Cl)c2[nH]ncc2c1)C(=O)N1CCC(N2CCCCC2)CC1)N1CCC(N2Cc3ccccc3NC2=O)CC1 (racemic) |  |
|  | 0.0073 |  |  | Cc1cc(C[C@@H](NC(=O)N2CCC(N3Cc4ccccc4NC3=O)CC2)C(=O)N2CCC(N3CCCCC3)CC2)cc2cn[nH]c12 [listing 1 of 2 here] | EC50 [13]: 0.017 nM; EC50 [12]: 0.05 nM |
| 25000 | 0.005 | 450 | Active | CCc1cc(CC(NC(=O)N2CCC(N3Cc4ccccc4NC3=O)CC2)C(=O)N2CCC(N3CCCCC3)CC2)cc2cn[nH]c12 (racemic) |  |
